Data taken from ChEMBL document CHEMBL1130413, “Novel 3'-C/N-substituted 2',3'-beta-D-dideoxynucleosides as potential chemotherapeutic agents. 1. Thymidine derivatives: synthesis, structure, and broad spectrum antiviral properties” (J Med Chem, 1997).
Values after ≈ are worked out from the molar mass of the structure shown.

Columns and labels:
FM3A [1] = test: EC50 is the cytotoxic concentration of compound required to reduce FM3A/TK- (Thymidine kinase deficient murine mammary carcinoma cells) cell viability by 50%.; assay type: functional, cell-based; details: Mus musculus
In short: (§1)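 Murine L1210 or FM3A-derived cells seeded at 5 × 10^5 cells/mL with varying compound concentrations. Incubated 2 days at 37 °C in humidified CO2. Viable cells counted with a Coulter counter. Value is the concentration reducing viable cell number by 50%.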

E6SM [2] = test: 50% Minimum inhibitory concentration which is required to reduce cytopathogenicity induced by (KOS) strain of HSV-1 virus on human E6SM cells.; assay type: functional
In short: (§2)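 Confluent cell monolayers infected with 100 CCID50 virus and left 1 h for adsorption. Residual virus then removed and compound added at serial dilutions (400, 200, 100 ... µg/mL). Value is the concentration giving 50% reduction of CPE.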

L1210 = test: EC50 is the cytotoxic concentration of compound required to reduce L1210 (murine leukemia cells) cell viability by 50%.; assay type: functional, cell-based; details: Mus musculus; in short: as §1
MT4 [3] = test: 50% effective concentration of compound which is required to protect human MT-4 cells against cytopathogenicity of HIV-1.; assay type: functional, cell-based
E6SM [4] = test: 50% Minimum inhibitory concentration which is required to reduce cytopathogenicity induced by (196) strain of HSV-2 virus on human E6SM cells.; assay type: functional; in short: as §2
MT4 [5] = test: 50% effective concentration of compound which is required to protect human MT-4 cells against cytopathogenicity of HIV-2.; assay type: functional, cell-based
HEL [6] = test: 50% Minimum inhibitory concentration which is required to reduce cytopathogenicity induced by (Lyons) strain of HSV-2 virus on human embryonic HEL cells.; assay type: functional; in short: as §2
CEM-TK(-) [7] = test: Cytotoxic concentration which is required to reduce CEM/TK- cell viability by 50%.; assay type: functional; details: Homo sapiens
HEL [8] = test: 50% Minimum inhibitory concentration which is required to reduce cytopathogenicity induced by (KOS) strain of HSV-1 virus on human embryonic HEL cells.; assay type: functional; in short: as §2
E6SM [9] = test: 50% Minimum inhibitory concentration which is required to reduce cytopathogenicity induced by TK-(B2006) strain of HSV-1 virus on human E6SM cells.; assay type: functional; in short: as §2
MOLT-4 = test: EC50 is the cytotoxic concentration of compound required to reduce Molt4/C8 (human T-lymphocyte) cell viability by 50%.; assay type: functional, cell-based
In short: (§3)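 Human CEM or Molt-4 cells seeded at 7.5 × 10^5 cells/mL with varying compound concentrations. Incubated 3 days at 37 °C in humidified CO2. Viable cells counted with a Coulter counter. Value is the concentration reducing viable cell number by 50%.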

FM3A [10] = test: EC50 is the cytotoxic concentration of compound required to reduce FM3A/TK- HSV-1TK+ cell viability by 50%.; assay type: functional, cell-based; details: Mus musculus; in short: as §1
E6SM [11] = test: 50% Minimum inhibitory concentration which is required to reduce cytopathogenicity induced by (Lyons) strain of HSV-2 virus on human E6SM cells.; assay type: functional; in short: as §2
CEM-TK(-) [12] = test: 50% effective concentration of compound which is required to protect Thymidine kinase deficient human CEM (CEM/TK-) cells against HIV-2.; assay type: functional, cell-based
[13] = Selectivity index of HIV-1 and HIV-2 with respect to MT-4 cells; assay type: functional, MT4
In short: (§4)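 Selectivity index calculated as average CC50 divided by average EC50. Each average comes from two independent experiments, using HIV-1 (IIIB) and HIV-2 (ROD) in CEM or MT-4 cells.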

MT4 [14] = test: Cytotoxic concentration which is required to reduce human MT-4 cell viability by 50%.; assay type: functional
FM3A [15] = test: EC50 is the cytotoxic concentration of compound required to reduce FM3A (murine mammary carcinoma cells) cell viability by 50%.; assay type: functional, cell-based; details: Mus musculus; in short: as §1
E6SM [16] = test: 50% Minimum inhibitory concentration which is required to reduce cytopathogenicity induced by (F) strain of HSV-1 virus on human E6SM cells.; assay type: functional; in short: as §2
CCRF-CEM [17] = test: 50% effective concentration of compound which is required to protect human CEM cells against HIV-2 induced giant cell formation.; assay type: functional, cell-based
In short: (§5)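 CEM cells at 250000–300000 cells/mL infected with HIV-1 (IIIB) or HIV-2 (ROD) at 100 CCID50/mL. Infected cells mixed with serial compound dilutions and incubated 4 days at 37 °C. Syncytium (giant cell) formation then scored. Values averaged over two independent experiments.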

[18] = Minimum cytotoxic concentration which causes microscopically detectable alteration of normal cell morphology after 2 days of incubation.; assay type: functional; details: 48 h
In short: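 Uninfected E6SM cells exposed to compound for 2 days. Minimum concentration giving a microscopically detectable change in normal cell morphology recorded.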

E6SM [19] = test: 50% Minimum inhibitory concentration which is required to reduce cytopathogenicity induced by (Mc Intyre) strain of HSV-1 virus on human E6SM cells.; assay type: functional; in short: as §2
HEL [20] = test: 50% Minimum inhibitory concentration which is required to reduce cytopathogenicity induced by (G) strain of HSV-2 virus on human embryonic HEL cells.; assay type: functional; in short: as §2
E6SM [21] = test: 50% Minimum inhibitory concentration which is required to reduce cytopathogenicity induced by (G) strain of HSV-2 virus on human E6SM cells.; assay type: functional; in short: as §2
HEL [22] = test: 50% Minimum inhibitory concentration which is required to reduce cytopathogenicity induced by TK-(B2006) strain of HSV-1 virus on human embryonic HEL cells.; assay type: functional; in short: as §2
HEL [23] = test: 50% Minimum inhibitory concentration which is required to reduce cytopathogenicity induced by (Mc Intyre) strain of HSV-1 virus on human embryonic HEL cells.; assay type: functional; in short: as §2
CCRF-CEM [24] = test: 50% effective concentration of compound which is required to protect human CEM cells against HIV-1 induced giant cell formation.; assay type: functional, cell-based; in short: as §5
[25] = Selectivity index of HIV-1 and HIV-2 with respect to CEM cells; assay type: functional, CCRF-CEM; in short: as §4
CCRF-CEM [26] = test: Cytotoxic concentration which is required to reduce human CEM cell viability by 50%.; assay type: functional; in short: as §3
HEL [27] = test: 50% Minimum inhibitory concentration which is required to reduce cytopathogenicity induced by (OKA) strain of Varicella Zoster virus on human embryonic HEL cells.; assay type: functional
HepG2 = test: 50% Effective concentration of compound required for inhibiting intracellular viral replicative intermediate DNA in HBV-transfected 2.2.15 cell line.; assay type: functional, cell-based; details: Homo sapiens
In short: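 2.2.15 cells (HBV-transfected, Hep-G2-derived) in DMEM with 4% FBS and 0.5 mM glutamine; drug exposure 9 days, medium changed every 3 days. Total intracellular DNA extracted and Southern-blotted with a 32P-labelled full-length HBV probe. Replicative intermediate DNA in treated cells compared with untreated 2.2.15 cells; Hep-G2 as negative control.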

HeLa = test: 50% Minimum inhibitory concentration which is required to reduce cytopathogenicity induced by Vesicular Stomatitis virus (VSV) in Hela cells.; assay type: functional; details: Homo sapiens; in short: as §2

Compound | EC50 (FM3A [1]) | MIC (E6SM [2]) | EC50 (L1210) | EC50 (MT4 [3]) | MIC (E6SM [4]) | EC50 (MT4 [5]) | CC50 (CEM-TK(-) [7]) | MIC (E6SM [9]) | EC50 (MOLT-4) | EC50 (FM3A [10]) | MIC (E6SM [11]) | EC50 (CEM-TK(-) [12]) | Selectivity index [13] | CC50 (MT4 [14]) | EC50 (FM3A [15]) | MIC (E6SM [16]) | EC50 (CCRF-CEM [17]) | MCC [18] | MIC (E6SM [19]) | MIC (E6SM [21]) | further results
Cc1cn(C2CC([N+](=O)[O-])C(CO)O2)c(=O)[nH]c1=O (stereo not given) | > 200 µg/mL | > 200 µg/mL | 58 µg/mL (≈ 214 µM) | 1 µg/mL (≈ 3.69 µM) | > 200 µg/mL | 2.2 µg/mL (≈ 8.11 µM) | > 200 µg/mL | > 200 µg/mL | 70 µg/mL (≈ 258 µM) | > 200 µg/mL | > 200 µg/mL | > 100 µg/mL | 79 | 93 µg/mL (≈ 343 µM) | > 200 µg/mL | > 200 µg/mL | 100 µg/mL (≈ 369 µM) | > 200 µg/mL | > 200 µg/mL | > 200 µg/mL | MIC (HEL [6]): 25 µg/mL (≈ 92.2 µM); MIC (HEL [8]): 5 µg/mL (≈ 18.4 µM); MIC (HEL [20]): 20 µg/mL (≈ 73.7 µM); MIC (HEL [22]): > 50 µg/mL; MIC (HEL [23]): 20 µg/mL (≈ 73.7 µM); EC50 (CCRF-CEM [24]): > 100 µg/mL; Selectivity index [25]: >1.7; CC50 (CCRF-CEM [26]): 168 µg/mL (≈ 619 µM)
CO/N=C1/C[C@H](n2cc(C)c(=O)[nH]c2=O)O[C@@H]1CO.CO/N=C1\C[C@H](n2cc(C)c(=O)[nH]c2=O)O[C@@H]1CO | > 200 µg/mL | > 200 µg/mL | 112 µg/mL | 3.3 µg/mL | > 200 µg/mL | 4.6 µg/mL | > 200 µg/mL | > 200 µg/mL | > 200 µg/mL | > 200 µg/mL | > 200 µg/mL | > 100 µg/mL | 64 | 182 µg/mL | > 200 µg/mL | > 200 µg/mL | 27 µg/mL | > 200 µg/mL | > 200 µg/mL | > 200 µg/mL | MIC (HEL [6]): 35 µg/mL; MIC (HEL [8]): 50 µg/mL; MIC (HEL [20]): > 50 µg/mL; MIC (HEL [22]): > 50 µg/mL; MIC (HEL [23]): > 50 µg/mL; EC50 (CCRF-CEM [24]): 26 µg/mL; Selectivity index [25]: 8; CC50 (CCRF-CEM [26]): > 200 µg/mL
Cc1cn(C2C/C(=N\O)C(CO)O2)c(=O)[nH]c1=O (stereo not given) | > 200 µg/mL | 0.4 µg/mL (≈ 1.57 µM) | 1.1 µg/mL (≈ 4.31 µM) | 0.025 µg/mL (≈ 0.098 µM) | 11 µg/mL (≈ 43.1 µM) | 0.03 µg/mL (≈ 0.118 µM) | > 100 µg/mL | > 200 µg/mL | 1.2 µg/mL (≈ 4.7 µM) | > 200 µg/mL | 1.4 µg/mL (≈ 5.49 µM) | 20 µg/mL (≈ 78.4 µM) | 88 | 1.6 µg/mL (≈ 6.27 µM) | > 200 µg/mL | 0.5 µg/mL (≈ 1.96 µM) | 0.35 µg/mL (≈ 1.37 µM) | > 400 µg/mL | 1.3 µg/mL (≈ 5.09 µM) | 0.7 µg/mL (≈ 2.74 µM) | MIC (HEL [6]): 0.31 µg/mL (≈ 1.21 µM); MIC (HEL [8]): 1.4 µg/mL (≈ 5.49 µM); MIC (HEL [27]): 20 µg/mL (≈ 78.4 µM); MIC (HEL [20]): 0.5 µg/mL (≈ 1.96 µM); MIC (HEL [22]): > 50 µg/mL; MIC (HEL [23]): 0.85 µg/mL (≈ 3.33 µM); EC50 (HepG2): 0.25 µg/mL (≈ 0.98 µM); EC50 (CCRF-CEM [24]): 0.4 µg/mL (≈ 1.57 µM); MIC (HeLa): 135 µg/mL (≈ 529 µM); Selectivity index [25]: 28; CC50 (CCRF-CEM [26]): 9.9 µg/mL (≈ 38.8 µM)
Cc1cn(C2C/C(=[N+](/[O-])O)C(CO)O2)c(=O)[nH]c1=O (stereo not given) | > 200 µg/mL | 35 µg/mL (≈ 129 µM) | 25 µg/mL (≈ 92.2 µM) | 0.86 µg/mL (≈ 3.17 µM) | > 200 µg/mL | 1.2 µg/mL (≈ 4.42 µM) | > 200 µg/mL | > 200 µg/mL | 17 µg/mL (≈ 62.7 µM) | > 200 µg/mL | > 200 µg/mL | > 100 µg/mL | 102 | 91 µg/mL (≈ 336 µM) | > 200 µg/mL | 9 µg/mL (≈ 33.2 µM) | 10 µg/mL (≈ 36.9 µM) | > 200 µg/mL | 35 µg/mL (≈ 129 µM) | > 200 µg/mL | EC50 (CCRF-CEM [24]): 13 µg/mL (≈ 47.9 µM); Selectivity index [25]: 25; CC50 (CCRF-CEM [26]): 247 µg/mL (≈ 911 µM)
